We go through 12 compounds from article PMC12675685 (Parasitology Research, 2025).

Structures are written as SMILES. Entries after “also recorded” stand apart in the source; their conditions may differ. Counter-ions that a name gives are not always drawn. Like-named read-outs stand apart in the source and are kept apart here.

In one data set the test system is Babesia sp. Xinjiang. Description: Anti-proliferation assay in Babesia sp. Xinjiang. The format is cell-based. As to conditions: for inhibitory effect on BxjG5 proliferation: concentrations increased to 200 μM, data not shown; for inhibition of BxjG5 growth in vitro, in words: 48, 72 and 96 h. An outline of the steps: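 Monoclonal BxjG5 line grown in RPMI 1640 with 20% FBS and 5% fresh sheep RBCs, 37 °C, humidified 5% CO2. Cultures seeded at 1% parasitemia with serial dilutions in medium (200 μΜ to 0.005 μΜ), run 48, 72 or 96 h, with drug-containing medium renewed every 48 h. DMSO controls (≤0.4%). Parasitemia counted on Giemsa smears (2,000–4,000 RBCs), inhibition taken relative to control, and curves fitted. Three experiments, triplicate wells.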

A further data set concerns MDOK cells. The data set can be described thus: Cytotoxicity on host cells. The format is cell-based, sheep. As to conditions: for IC50: read-out: IC50 in MDOK cells, CCK-8; for toxicity to MDOK cells, relative level: compared among the tested compounds.
A further data set concerns Babesia duncani. The data set can be described thus: In vivo anti-Babesia activity in B. duncani-infected hamsters. More on the design: species or system LVG Golden Syrian Hamsters. As to conditions: for effect on B. duncani growth in vivo, in words / day post-treatment on which mortality reached 100% / mean parasitemia (parasite burden): furamidine 2 mg/kg bw; for effect on B. duncani growth in vivo, in words: BIX-01294 7.35 mg/kg bw i.p.; for day post-treatment on which mortality reached 100% / mean parasitemia (parasite burden): i.p. daily for five days, BIX-01294 7.35 mg/kg bw. A digest of the protocol: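 Twenty 12-week-old hamsters were infected i.p. with 2,500 B. duncani-infected RBCs and split randomly into four equal groups. Dosing began once parasites appeared on Giemsa smears (parasitemia ≈ 1%): 200 μl i.p. daily for five days of vehicle (DMSO/PBS 1:1), test compounds or diminazene aceturate 20 mg/kg bw. Parasitemia was followed on smears and survival recorded. Groups were compared by one-way ANOVA with Tukey–Kramer.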

In another data set the test system is Babesia microti. Description: In vivo anti-Babesia activity in B. microti-infected BALB/c mice. Conditions: for effect on B. microti parasite burden in vivo, in words: furamidine 2 mg/kg bw, BIX-01294 10 mg/kg bw, DA 30 mg/kg bw i.p.
A short description of data set [1]: In vivo safety evaluation of furamidine in healthy BALB/c mice. Conditions: 2 mg/kg bw i.p. daily for 5 consecutive days. An outline of the steps:
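Healthy female BALB/c mice, 6–8 weeks old (n = 5/group), received vehicle (DMSO/PBS) or test compound i.p. daily for 5 days. Clinical signs were checked twice daily and weight each morning before dosing. Blood was taken retro-orbitally under isoflurane 24 h after the last dose: EDTA-K2 blood for haematology, serum for biochemistry. Livers were fixed in 4% paraformaldehyde and stained with H&E.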

For the next data set, the system named is Babesia divergens. Conditions: cited from earlier work; for IC50: read-out: IC50 on B. divergens, ref Nehrbass-Stuedli et al. [2011].
A further data set relates to B. microti. As to conditions: ref Nehrbass-Stuedli et al. [2011], cited from earlier work.
A further data set relates to Plasmodium falciparum. Conditions: read-out: IC50 against Plasmodium falciparum; ref Malmquist et al. [2012]; cited from earlier work.
[2] abbreviates: Babesia, 48 h, read-out: IC50 in Babesia sp. Xinjiang.
The mark [3] stands for this setting: Babesia, 72 h, read-out: IC50 in Babesia sp. Xinjiang.
Where [4] appears, read: Babesia, 96 h, read-out: IC50 in Babesia sp. Xinjiang.
[5] abbreviates: Babesia, 96 h, read-out: IC50 on BxjG5 growth.

For the compound `CCOCC1(COCC)CCC(c2[nH]ncc2CN(C)CCNC)CC1.Cl.Cl.Cl` [GSK3368715], the “inhibitory effect on BxjG5 proliferation” value in the data set with Babesia sp. Xinjiang is recorded as “did not observe any obvious inhibitory effect”. In addition, the half-maximal inhibitory concentration (IC50) (commonly the concentration that inhibits the measured activity by half) with Babesia sp. Xinjiang (read-out: IC50 in Babesia sp. Xinjiang, 48 h incubation, BxjG5) was greater than 200 µM; with Babesia sp. Xinjiang (read-out: IC50 in Babesia sp. Xinjiang, 72 h incubation, BxjG5), greater than 200 µM; in the data set on Babesia sp. Xinjiang (read-out: IC50 in Babesia sp. Xinjiang, 96 h incubation, BxjG5) it was greater than 200 µM; in the data set with MDOK cells (24 h) it was greater than 100 µM; with MDOK cells (48 h), greater than 100 µM; with MDOK cells (72 h) it was greater than 100 µM.
`CCCc1cc(C)[nH]c(=O)c1CNC(=O)c1cc(-c2ccc(N3CCN(C(C)C)CC3)nc2)cc2c1cnn2C(C)C` [UNC-1999]: the figures for the IC50 in the data set with Babesia sp. Xinjiang (setting [2]), in the data set on Babesia sp. Xinjiang (setting [3]) and in the data set on Babesia sp. Xinjiang (setting [4]) were 5.15 ± 1.31 µM, 3.88 ± 1 µM and 4.7 ± 1.03 µM, respectively. Also, in the data set on MDOK cells (concentrations exceeded 10 μM), the “inhibition rate on MDOK cells” value is reported as “greater than 70%”.
Regarding `Cc1cn(CCN2CCN(c3ccccc3-c3cc(C#N)cc(C(=O)NCCCN4CCCC4)c3)CC2)c2ccccc12` [LLY-507], the 50% inhibitory concentration (IC50) with Babesia sp. Xinjiang (setting [2]) turned out to be 4.02 ± 0.74 µM; in the data set on Babesia sp. Xinjiang (setting [3]), 3.25 ± 0.46 µM; with Babesia sp. Xinjiang (setting [4]), 2.58 ± 0.63 µM. For the same compound, the “inhibition rate on MDOK cells” value with MDOK cells (concentrations exceeded 10 μM) is “greater than 70%”.
In the case of `O=C(Nc1cccc(C2=NCCN2)c1)Nc1cccc(C2=NCCN2)c1` [Imidocarb dipropionate], in the data set with Babesia sp. Xinjiang, the “inhibition of BxjG5 growth in vitro, in words” value is recorded as “effectively inhibit BxjG5 growth in vitro at nanomolar concentrations”. The results for the 50% inhibitory concentration (IC50) with Babesia sp. Xinjiang (setting [3]) and in the data set with Babesia sp. Xinjiang (setting [4]) were 0.03 µM and 0.02 µM, respectively. The “toxicity to MDOK cells, relative level” value in the data set on MDOK cells is listed as “intermediate levels”.
`CN1C(=O)[C@@]23C[C@]4([C@]56C[C@@]78SS[C@@](CO)(C(=O)N7[C@H]5Nc5ccccc56)N(C)C8=O)c5ccccc5N[C@@H]4N2C(=O)[C@]1(CO)SS3` [Chaetocin]: the IC50 in the data set on Babesia sp. Xinjiang (setting [2]), with Babesia sp. Xinjiang (setting [3]) and with Babesia sp. Xinjiang (setting [4]) was greater than 200 µM throughout. The “inhibitory effect on BxjG5 proliferation” value with Babesia sp. Xinjiang is listed as “did not observe any obvious inhibitory effect”. The “inhibition rate on MDOK cells” value in the data set with MDOK cells (concentrations exceeded 10 μM) was “greater than 70%”.
With `O=C([C@@H](Cc1cccc(C(F)(F)F)c1)NS(=O)(=O)c1cc(F)c2c(c1)CCNC2)N1CCCC1` [PFI-2 hydrochloride], the figures for the half-maximal inhibitory concentration (IC50) in the data set with Babesia sp. Xinjiang (setting [2]), with Babesia sp. Xinjiang (setting [3]) and in the data set with Babesia sp. Xinjiang (setting [4]) were 16.5 ± 0.86 µM, 10.7 ± 0.82 µM and 17.5 ± 1.09 µM, respectively.
Take `CCN(CC)Cc1cc(Nc2ccnc3cc(Cl)ccc23)ccc1O` [Amodiaquine]: the concentration for half-maximal inhibition (IC50) is 33.2 ± 2.19 µM with Babesia sp. Xinjiang (setting [2]), 23.9 ± 1.47 µM in the data set on Babesia sp. Xinjiang (setting [3]), 26.6 ± 1.49 µM in the data set with Babesia sp. Xinjiang (setting [4]) and roughly 26 µM in the data set on Babesia sp. Xinjiang (setting [5]). Further, in the data set on MDOK cells, the “toxicity to MDOK cells, relative level” value is listed as “intermediate levels”.
Take `CCCc1cc(C)[nH]c(=O)c1CNC(=O)c1cc(-c2ccnc(N3CCN(C)CC3)c2)cc2c1cnn2C(C)C` [GSK343]: the half-maximal inhibitory concentration (IC50) is 7.25 ± 0.75 µM in the data set on Babesia sp. Xinjiang (setting [2]), 6.88 ± 0.51 µM in the data set with Babesia sp. Xinjiang (setting [3]) and 7.04 ± 0.56 µM with Babesia sp. Xinjiang (setting [4]).
Consider `N=C(N)c1ccc(-c2ccc(-c3ccc(C(=N)N)cc3)o2)cc1` [Furamidine], for which the “inhibition of BxjG5 growth in vitro, in words” value in the data set on Babesia sp. Xinjiang was “effectively inhibit BxjG5 growth in vitro at nanomolar concentrations”. Also, the IC50 in the data set with Babesia sp. Xinjiang (setting [2]) is 0.03 µM; with Babesia sp. Xinjiang (Babesia, read-out: IC50 on BxjG5), 0.02 µM; in the data set with MDOK cells (24 h) it was 98.81 ± 0.6 µM; in the data set with MDOK cells (48 h), 45.36 ± 0.43 µM; in the data set with MDOK cells (72 h) it was 43.01 ± 0.24 µM; with Babesia divergens (strain 1903), 36.8 nM. In the data set on Babesia divergens (strain 4201), the IC50 is 35.8 nM. The “toxicity to MDOK cells, relative level” value in the data set with MDOK cells is “intermediate levels”. For the same compound, in the data set on Babesia duncani, the “effect on B. duncani growth in vivo, in words” value is on record as “effectively inhibited the growth; also recorded: did not completely eliminate parasites”. The “day post-treatment on which mortality reached 100%” value with Babesia duncani is reported as 6 days. In addition, the “mean parasitemia (parasite burden)” value with Babesia duncani is on record as “less than 10%”. Moreover, the “complete suppression of parasitemia up to day” value in the data set on Babesia microti (furamidine 2 mg/kg) amounted to 50 dpi. The “day posttreatment on which parasitemia peaked” value with Babesia microti (furamidine 2 mg/kg bw i.p.) amounted to 3 days. Further, the “body weight gain versus vehicle control” value in data set [1] is on record as “no significant difference”. In addition, the “hematological and biochemical analyses versus vehicle control” value in data set [1] is “no significant differences”. For the same compound, in data set [1], the “liver histopathology (H&E)” value is given as “appeared normal”. Further, in the data set on B. microti (3.125 mg/kg), the “complete suppression of parasites through” value was 13 days. The “anti-parasite activity in B. microti-infected NMRI mouse model, in words” value with B. microti (25 mg/kg) was “totally cure”.
In the case of `Nc1ncnc2c1ncn2[C@@H]1O[C@H](C[C@@H](N)CC[C@H](N)C(=O)O)[C@@H](O)[C@H]1O` [Sinefungin], the IC50 is 2.14 ± 0.07 µM in the data set with Babesia sp. Xinjiang (setting [2]), 2.25 ± 0.34 µM in the data set with Babesia sp. Xinjiang (setting [3]) and 2.89 ± 1.1 µM in the data set on Babesia sp. Xinjiang (setting [4]). In addition, in the data set with MDOK cells (concentrations increased to 100 μM), the “inhibition rate on MDOK cells” value was less than 30%.
Turning to `COc1cc2nc(N3CCCN(C)CC3)nc(NC3CCN(Cc4ccccc4)CC3)c2cc1OC` [BIX-01294], the IC50 in the data set with Babesia sp. Xinjiang (setting [2]) is 0.47 ± 0.1 µM; with Babesia sp. Xinjiang (setting [3]), 0.35 µM; with Babesia sp. Xinjiang (setting [4]), 0.29 µM; with Babesia sp. Xinjiang (setting [5]) it was 0.29 to 0.47 µM; in the data set with Plasmodium falciparum, 75 ± 36 nM. The “effect on B. duncani growth in vivo, in words” value in the data set on Babesia duncani is given as “did not appear to inhibit Babesia growth in vivo”. Moreover, the “day post-treatment on which mortality reached 100%” value with Babesia duncani is 2 days. Moreover, the “mean parasitemia (parasite burden)” value in the data set with Babesia duncani is “approximately 20%”. Also, the “effect on B. microti parasite burden in vivo, in words” value in the data set with Babesia microti is “did not appear to inhibit Babesia growth in vivo”. For the same compound, the “inhibitory activity against B. divergens in vitro, in words” value in the data set with Babesia divergens (ref Vanheer and Kafsack [2021]) is “moderate inhibitory activity”.
As for `CC(=O)NCC(=O)O.CC(=O)NCC(=O)O.N=C(N)c1ccc(N=NNc2ccc(C(=N)N)cc2)cc1` [DA, Diminazene Aceturate], the “deaths until day 43 posttreatment” value in the data set with Babesia duncani (DA 20 mg/kg bw i.p. daily for five days) is 0/4. Further, the “effect on B. microti parasite burden in vivo, in words” value with Babesia microti is “effectively decreased the parasite burden”.
